Reference: ChEMBL document CHEMBL5154895, “Mechanistic Studies and In Vivo Efficacy of an Oxadiazole-Containing Antibiotic” (J Med Chem, 2022)
In brackets after ≈: the same amount, converted by molar mass. Activity calls are given as the source filed them. The rule behind the calls is not given here.

What was measured:
Staphylococcus aureus [1] = test: Antibacterial activity against methicillin-sensitive Staphylococcus aureus ATCC 6538 assessed as inhibition of bacterial growth incubated for 18 to 20 hrs by broth microdilution method; type: functional; conditions: time 18-20 hrs
Method in brief: (§1)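 Broth microdilution per CLSI. Inoculum was set to 0.5 McFarland and diluted in CAMHB to about 5×10^5 CFU/mL. Serial dilutions of agent were incubated aerobically at 37 °C for 18–20 h. MIC was read visually as the lowest concentration with complete growth inhibition.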

Staphylococcus aureus [2] = test: Antibacterial activity against methicillin-sensitive Staphylococcus aureus NRS 107 assessed as inhibition of bacterial growth incubated for 18 to 20 hrs by broth microdilution method; type: functional; conditions: time 18-20 hrs; method in brief: as §1
Staphylococcus aureus [3] = test: Antibacterial activity against methicillin-resistant Staphylococcus aureus NRS123 assessed as inhibition of bacterial growth incubated for 18 to 20 hrs by broth microdilution method; type: functional; conditions: time 18-20 hrs; method in brief: as §1
Staphylococcus aureus [4] = test: Antibacterial activity against vancomycin-resistant Staphylococcus aureus 9 assessed as inhibition of bacterial growth incubated for 18 to 20 hrs by broth microdilution method; type: functional; conditions: time 18-20 hrs; method in brief: as §1
Streptococcus pneumoniae = test: Antibacterial activity against […] ATCC 700677 assessed as inhibition of bacterial growth incubated for 18 to 20 hrs by broth microdilution method; type: functional; conditions: time 18-20 hrs
Method in brief: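 Broth microdilution per CLSI. S. pneumoniae was diluted to about 5×10^5 CFU/mL in TSB and incubated with serial dilutions of agent at 37 °C for 18–20 h under 5% CO2. MIC was read visually as the lowest concentration completely inhibiting growth.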

HaCaT = test: Cytotoxicity against human HaCaT cells assessed as reduction in cell viability measured upto 64 ug/ml incubated for 2 hrs by MTS assay; type: toxicity, cell-based; conditions: dose < 64 µg/ml
Method in brief: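 Human keratinocytes exposed to compound at 16, 32, 64 and 128 μg/mL in sextuplicate for 2 hours at 37 °C with 5% CO2. DMSO served as the baseline control. MTS reagent added, then 3 h further incubation, and absorbance read at OD490.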

Staphylococcus aureus [5] = test: Downregulation of EsxA protein expression in Staphylococcus aureus assessed as log2 of fold change in protein level measured after 2 hrs by LC-MS/MS analysis relative to control; type: functional
Method in brief: (§2)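 S. aureus ATCC 25923 at OD600 0.6 was treated with compound or DMSO for 2 h at 37 °C, normalised to OD600 1.1, and washed in PBS. Cells were pressure-lysed in 100 mM ammonium bicarbonate, then acetone-precipitated, reduced with DTT, alkylated with iodoacetamide, and digested with trypsin/Lys-C. Peptides were desalted and run on LC-MS/MS. Label-free quantitation used proteins present in all 3 samples, filtered at p<0.05 against DMSO.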

Staphylococcus aureus [6] = test: Downregulation of GloB protein expression in Staphylococcus aureus assessed as log2 of fold change in protein level measured after 2 hrs by LC-MS/MS analysis relative to control; type: functional; method in brief: as §2
Staphylococcus aureus [7] = test: Downregulation of SarR protein expression in Staphylococcus aureus assessed as log2 of fold change in protein level measured after 2 hrs by LC-MS/MS analysis relative to control; type: functional; method in brief: as §2
Staphylococcus aureus [8] = test: Downregulation of MtaB protein expression in Staphylococcus aureus assessed as log2 of fold change in protein level measured after 2 hrs by LC-MS/MS analysis relative to control; type: functional; method in brief: as §2
Staphylococcus aureus [9] = test: Downregulation of PgsA gene expression in Staphylococcus aureus ATCC 25923 assessed as reduction in […] at 0.25 ug/ml incubated for 2 hrs by RT-PCR analysis; type: functional; conditions: dose 0.25 µg/ml
Method in brief: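 S. aureus ATCC 25923 at OD600 0.6 was treated in triplicate with 0.25 μg/mL compound or DMSO for 2 h at 37 °C and pelleted. Total RNA was analysed by real-time RT-PCR with pgsA primers, normalised to 16S rRNA. Significance was tested by Student's t-test.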

Mus musculus = test: Acceleration of wound healing in methicillin-resistant Staphylococcus aureus USA300 infected Balb/c mouse model assessed as reduction in TNF-alpha level in skin wounds administered topically twice daily 2 days post infection and measured after 5 days post compound treatment; type: functional, organism-based; conditions: time 5.0 day
Method in brief: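 Mice had two 6-mm dorsal excisional wounds, each infected with 20 μL of 4.2×10^9 CFU/mL MRSA USA300 and covered with Tegaderm. Treatment began 2 days after infection (n=5 per group): 2% compound in petroleum jelly applied topically twice daily for 5 days. Right-wound homogenates in PBS were centrifuged, supernatants pooled per group, and protein normalised by BCA. Cytokines were measured by mouse cytokine array (pg/mL).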

Staphylococcus aureus [10] = test: Downregulation of 50S rRNA methyltransferase protein expression in Staphylococcus aureus measured after 2 hrs by LC-MS/MS analysis; type: functional; method in brief: as §2
[11] = Toxicity in Balb/c mouse infected with methicillin-resistant Staphylococcus aureus USA300 assessed as hemorrhage administered topically twice daily 2 days post infection and measured after 5 days post compound treatment by H and E staining based histopathological analysis; conditions: in vivo, topical_or_ocular, 120 h, time 5 day
Method in brief: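 MRSA USA300-infected punch wounds in mice, n=5. Topical 2% agent or petroleum jelly vehicle twice daily from day 2 for 5 days. The left wound was formalin-fixed, cut into 4-μm sections and H&E-stained. Whole slides were scanned and assessed by a board-certified veterinary pathologist for necrosis, inflammation, haemorrhage and related features.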

Staphylococcus aureus [12] = test: Upregulation of siderophore biosynthesis protein SbnE expression in Staphylococcus aureus measured after 2 hrs by LC-MS/MS analysis; type: functional
Method in brief: (§3)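 S. aureus ATCC 25923 at OD600 0.6 exposed to compound or DMSO control for 2 h at 37°C, normalized to OD600 1.1 and PBS-washed. Cells were pressure-cycling lysed in 100 mM ammonium bicarbonate, and 50 μg protein was acetone-precipitated, reduced and alkylated, then Trypsin/Lys-C digested and C18-desalted. About 1 μg peptides went to LC-MS/MS. Label-free quantitation kept proteins present in all 3 samples, filtered at p <0.05.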

Staphylococcus aureus [13] = test: Upregulation of Cro/CI family transcriptional regulator expression in Staphylococcus aureus measured after 2 hrs by LC-MS/MS analysis; type: functional; method in brief: as §3
Staphylococcus aureus [14] = test: Upregulation of siderophore biosynthesis protein SbnC expression in Staphylococcus aureus measured after 2 hrs by LC-MS/MS analysis; type: functional; method in brief: as §3
Staphylococcus aureus [15] = test: Downregulation of glycero-phosphodiester phosphodiesterase protein expression in Staphylococcus aureus measured after 2 hrs by LC-MS/MS analysis; type: functional; method in brief: as §2
Staphylococcus aureus [16] = test: Downregulation of oxidoreductase protein expression in Staphylococcus aureus measured after 2 hrs by LC-MS/MS analysis; type: functional; method in brief: as §3
Staphylococcus aureus [17] = test: Downregulation of nucleoside permease protein expression in Staphylococcus aureus measured after 2 hrs by LC-MS/MS analysis; type: functional; method in brief: as §3
Staphylococcus aureus [18] = test: Downregulation of type VII secretion protein EsaB protein expression in Staphylococcus aureus measured after 2 hrs by LC-MS/MS analysis; type: functional; method in brief: as §3
Staphylococcus aureus [19] = test: Downregulation of hydrolase protein expression in Staphylococcus aureus measured after 2 hrs by LC-MS/MS analysis; type: functional; method in brief: as §2
Staphylococcus aureus [20] = test: Downregulation of peptidase protein expression in Staphylococcus aureus measured after 2 hrs by LC-MS/MS analysis; type: functional; method in brief: as §3
Staphylococcus aureus [21] = test: Downregulation of sodium ABC transporter ATP-binding protein expression in Staphylococcus aureus measured after 2 hrs by LC-MS/MS analysis; type: functional; method in brief: as §3
Staphylococcus aureus [22] = test: Downregulation of uroporphyrinogen-III C-methyltransferase protein expression in Staphylococcus aureus measured after 2 hrs by LC-MS/MS analysis; type: functional; method in brief: as §3
Staphylococcus aureus [23] = test: Downregulation of peptide ABC transporter permease protein expression in Staphylococcus aureus measured after 2 hrs by LC-MS/MS analysis; type: functional; method in brief: as §3

`CC1CC(C)CN(S(=O)(=O)c2ccc(C(=O)Nc3nnc(-c4ccc(C(F)(F)F)cc4)o3)cc2)C1` (stereo unspecified) gave an MIC (Staphylococcus aureus [1]) of 0.25 µg/mL (≈ 0.492 µM), an MIC (Staphylococcus aureus [2]) of 0.25 µg/mL (≈ 0.492 µM) and an MIC (Staphylococcus aureus [3]) of 0.25 µg/mL (≈ 0.492 µM). For the same compound, the MIC (Staphylococcus aureus [4]) was 0.25 µg/mL (≈ 0.492 µM), the MIC (Streptococcus pneumoniae) was 0.06 µg/mL (≈ 0.118 µM) and the Activity (HaCaT) was “Non-Toxic”. The log2FC (Staphylococcus aureus [5]) was -2, the log2FC (Staphylococcus aureus [6]) was -2 and the log2FC (Staphylococcus aureus [7]) was -2. For the same compound, the log2FC (Staphylococcus aureus [8]) was -2, the Activity (Staphylococcus aureus [9]) was “Active” and the Activity (Mus musculus) was “Active”. For the same compound, the Activity (Staphylococcus aureus [10]) was “Active”, the Activity [11] was “Toxic” and the Activity (Staphylococcus aureus [12]) was “Active”. For the same compound, the Activity (Staphylococcus aureus [13]) was “Active”, the Activity (Staphylococcus aureus [14]) was “Active” and the Activity (Staphylococcus aureus [15]) was “Active”. The Activity (Staphylococcus aureus [16]) was “Active”, the Activity (Staphylococcus aureus [17]) was “Active” and the Activity (Staphylococcus aureus [18]) was “Active”. The Activity (Staphylococcus aureus [19]) was “Active”, the Activity (Staphylococcus aureus [20]) was “Active” and the Activity (Staphylococcus aureus [21]) was “Active”. For the same compound, the Activity (Staphylococcus aureus [22]) was “Active” and the Activity (Staphylococcus aureus [23]) was “Active”.
